We go through one molecule from paper PMC3589814 (Journal of molecular biology, 2012).

Holding throughout (assay): isothermal titration calorimetry
Type in all cases: binding
A general note: In ITC the heat of successive injections is recorded.

For experiment [1], the target named is ScRR1 (Saccharomyces cerevisiae, UniProt P21524, Q288A). Put shortly: (§1)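 Yeast RR1 (wild type or loop 2 mutant) in the ITC cell at 25 °C, in 50 mM Hepes pH 7.0 with 5 mM MgCl₂, 5 mM DTT and 5% glycerol (20 µM protein for wild type). Titrant was 0.5 mM dGTP. For ADP binding the protein was pre-saturated with dGTP (500 µM); for CDP binding it was pre-saturated with AMPPNP. Blank-corrected heats were fitted to a one-site model, and Kd was taken from the association constant.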
Chain of ScRR1 (Saccharomyces cerevisiae, UniProt P21524, Q288A) (P21524 whole entry Q288A): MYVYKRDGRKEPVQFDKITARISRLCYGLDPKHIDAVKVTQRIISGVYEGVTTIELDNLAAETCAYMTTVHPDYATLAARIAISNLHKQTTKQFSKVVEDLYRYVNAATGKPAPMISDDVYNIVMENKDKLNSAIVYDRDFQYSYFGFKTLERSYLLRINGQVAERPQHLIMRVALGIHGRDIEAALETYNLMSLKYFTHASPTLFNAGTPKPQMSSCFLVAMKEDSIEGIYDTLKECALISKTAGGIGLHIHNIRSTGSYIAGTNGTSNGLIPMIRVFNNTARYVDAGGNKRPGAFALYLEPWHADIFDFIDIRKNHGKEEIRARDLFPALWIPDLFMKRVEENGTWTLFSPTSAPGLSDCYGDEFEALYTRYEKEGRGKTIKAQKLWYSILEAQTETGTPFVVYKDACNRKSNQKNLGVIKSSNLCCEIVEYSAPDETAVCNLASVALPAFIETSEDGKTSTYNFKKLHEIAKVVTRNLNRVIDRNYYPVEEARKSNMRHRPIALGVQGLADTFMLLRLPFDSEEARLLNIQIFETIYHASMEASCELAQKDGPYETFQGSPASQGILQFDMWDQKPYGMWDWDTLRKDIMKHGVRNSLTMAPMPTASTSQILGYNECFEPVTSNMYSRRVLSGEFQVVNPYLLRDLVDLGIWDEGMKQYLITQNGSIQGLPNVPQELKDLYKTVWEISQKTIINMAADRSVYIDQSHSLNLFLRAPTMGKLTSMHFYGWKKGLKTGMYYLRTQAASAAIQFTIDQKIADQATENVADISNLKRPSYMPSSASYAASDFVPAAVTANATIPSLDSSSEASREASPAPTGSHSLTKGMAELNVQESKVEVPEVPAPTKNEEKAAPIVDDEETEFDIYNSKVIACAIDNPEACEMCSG

Experiment [2] deals with ScRR1 (Saccharomyces cerevisiae, UniProt P21524, R293A). In a few lines: as §1
Chain of ScRR1 (Saccharomyces cerevisiae, UniProt P21524, R293A) (P21524 whole entry R293A): as the sequence (P21524 whole entry Q288A) above, with A288Q, R293A counted along it
Experiment [3] concerns the target T1, ScRR1 (Saccharomyces cerevisiae, UniProt P21524).
T1 sequence (P21524 1-888): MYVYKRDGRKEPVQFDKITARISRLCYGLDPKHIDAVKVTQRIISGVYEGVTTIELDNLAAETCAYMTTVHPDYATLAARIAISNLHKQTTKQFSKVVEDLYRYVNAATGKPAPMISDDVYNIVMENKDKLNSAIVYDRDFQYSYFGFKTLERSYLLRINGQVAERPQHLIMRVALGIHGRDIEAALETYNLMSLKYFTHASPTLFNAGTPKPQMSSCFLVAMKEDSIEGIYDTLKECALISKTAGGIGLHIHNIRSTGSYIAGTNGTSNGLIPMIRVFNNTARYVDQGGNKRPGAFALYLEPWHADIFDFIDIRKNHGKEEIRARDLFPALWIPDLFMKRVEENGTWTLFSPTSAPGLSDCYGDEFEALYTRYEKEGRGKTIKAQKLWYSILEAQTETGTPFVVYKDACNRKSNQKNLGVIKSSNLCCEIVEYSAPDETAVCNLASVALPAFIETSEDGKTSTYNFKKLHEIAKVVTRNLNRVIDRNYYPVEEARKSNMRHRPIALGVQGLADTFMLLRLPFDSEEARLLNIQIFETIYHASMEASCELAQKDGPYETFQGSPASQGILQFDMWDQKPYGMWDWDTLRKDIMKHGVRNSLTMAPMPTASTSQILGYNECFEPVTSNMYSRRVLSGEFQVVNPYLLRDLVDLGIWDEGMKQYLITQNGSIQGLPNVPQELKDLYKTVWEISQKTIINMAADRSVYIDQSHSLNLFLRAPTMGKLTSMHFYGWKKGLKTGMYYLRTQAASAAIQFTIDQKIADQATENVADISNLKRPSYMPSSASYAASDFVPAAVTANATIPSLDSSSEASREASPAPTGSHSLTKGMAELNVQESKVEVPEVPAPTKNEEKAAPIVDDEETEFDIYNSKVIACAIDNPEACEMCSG
Put shortly:
as §1

pKd: −log10 of the molar value.

As a reminder, the pKd is the negative decadic logarithm of the Kd, by convention in mol/L. A low value points to a large Kd. On to `Nc1nc2c(ncn2[C@H]2C[C@H](O)[C@@H](COP(=O)(O)OP(=O)(O)OP(=O)(O)O)O2)c(=O)[nH]1` [dGTP], for which the pKd was 6.28 at ScRR1 [1], 6.24 on ScRR1 [2] and 6.57 on ScRR1 [3].
